Results published in ChEMBL document CHEMBL1165950, “Design and synthesis of new potent anticancer pyrazoles with high FLT3 kinase inhibitory selectivity” (Bioorg Med Chem, 2010).

Experiments:
Type in all cases: functional
[1] = test system: SK-MEL-2; experiment: Cytotoxicity against human SK-MEL-2 cells assessed as cell growth at 0.01 uM after 48 hrs by sulforhodamine B assay; conditions: SK-MEL-2, 48 h, read-out: Activity
[2] = test system: SK-MEL-28; experiment: Cytotoxicity against human SK-MEL-28 cells assessed as cell growth at 10 uM; conditions: read-out: Activity
Outline: (§1)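 NCI-60 screen: cells grown in RPMI 1640 with 5% FBS and 2 mM L-glutamine, plated at 5000–40,000 cells/well according to doubling time, and preincubated 24 h at 37 °C, 5% CO2. The single 10 µM dose (DMSO stock) was added, then incubated 48 h. Cells were TCA-fixed and stained with 0.4% SRB, read at 515 nm, and growth % calculated against time-zero and control plates.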

[3] = test system: NCI-H522; experiment: Cytotoxicity against human NCI-H522 cells assessed as cell growth at 100 nM after 48 hrs by sulforhodamine B assay; conditions: NCI-H522, 48 h, read-out: Activity
[4] = test system: OVCAR-4; experiment: Cytotoxicity against human OVCAR4 cells assessed as cell growth at 0.01 uM after 48 hrs by sulforhodamine B assay; conditions: OVCAR-4, 48 h, read-out: Activity
[5] = test system: NCI/ADR-RES; experiment: Cytotoxicity against human NCI/ADR-RES cells assessed as cell growth at 0.01 uM after 48 hrs by sulforhodamine B assay; conditions: read-out: Activity
[6] = test system: SF-539; experiment: Cytotoxicity against human SF539 cells assessed as cell growth at 10 uM after 48 hrs by sulforhodamine B assay; conditions: SF-539, 48 h, read-out: Activity
[7] = test system: A498; experiment: Cytotoxicity against human A498 cells assessed as cell growth at 10 uM after 48 hrs by sulforhodamine B assay; conditions: A498, 48 h, read-out: Activity
Outline: (§2)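 NCI-60 five-dose screen. Cells were grown in RPMI 1640 with 5% FBS and 2 mM L-glutamine, plated at 5000–40,000 cells/well and preincubated for 24 h. Time-zero plates were TCA-fixed. DMSO-solubilized drug was added at five concentrations (10-fold or ½-log serial dilutions) for 48 h at 37 °C, 5% CO2. Cells were TCA-fixed, stained with 0.4% SRB and read at 515 nm. Percent growth used time-zero, control and test absorbances.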

[8] = test system: HOP-92; experiment: Cytotoxicity against human HOP92 cells assessed as cell growth at 100 nM after 48 hrs by sulforhodamine B assay; conditions: HOP-92, 48 h, read-out: Activity
[9] = test system: SN12C; experiment: Cytotoxicity against human SN12C cells assessed as cell growth at 10 uM; conditions: read-out: Activity; outline: as §1
[10] = test system: SF-539; experiment: Cytotoxicity against human SF539 cells assessed as cell growth at 1 uM after 48 hrs by sulforhodamine B assay; conditions: SF-539, 48 h, read-out: Activity
[11] = test system: HCT-116; experiment: Cytotoxicity against human HCT116 cells assessed as cell growth at 10 uM after 48 hrs by sulforhodamine B assay; conditions: HCT-116, 48 h, read-out: Activity
[12] = test system: HCC 2998; experiment: Cytotoxicity against human HCC2998 cells assessed as cell growth at 10 uM; conditions: read-out: Activity
Outline: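 Single-dose NCI-60 screen at 10 µM. Cells were grown in RPMI 1640 with 5% FBS and 2 mM L-glutamine, then treated for 48 h at 37 °C. Protein was measured by SRB staining with absorbance at 515 nm. Percentage growth was recorded, and inhibition percentage was calculated as 100 minus growth percentage.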

[13] = test system: MDA-MB-468; experiment: Cytotoxicity against human MDA-MB-468 cells assessed as cell growth at 1 uM after 48 hrs by sulforhodamine B assay; conditions: MDA-MB-468, 48 h, read-out: Activity
[14] = test system: SN12C; experiment: Cytotoxicity against human SN12C cells assessed as cell growth at 0.01 uM after 48 hrs by sulforhodamine B assay; conditions: read-out: Activity
[15] = test system: SK-MEL-2; experiment: Cytotoxicity against human SK-MEL-2 cells assessed as cell growth at 1 uM after 48 hrs by sulforhodamine B assay; conditions: SK-MEL-2, 48 h, read-out: Activity
[16] = test system: NCI-H23; experiment: Cytotoxicity against human NCI-H23 cells assessed as cell growth at 10 uM after 48 hrs by sulforhodamine B assay; conditions: NCI-H23, 48 h, read-out: Activity
[17] = test system: ACHN; experiment: Growth inhibition of human ACHN cells after 48 hrs by sulforhodamine B assay
Outline: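 NCI five-dose SRB assay in RPMI 1640 with 5% FBS and 2 mM L-glutamine. Cells were preincubated 24 h, then exposed 48 h at 37 °C to five concentrations (10-fold or half-log serial dilutions from DMSO stocks). TCA fixation, SRB staining, and absorbance at 515 nm followed. IC50 was taken where [(Ti−Tz)/(C−Tz)]×100 = 50, with Tz as time-zero cell density.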

[18] = test system: A549; experiment: Cytotoxicity against human A549 cells assessed as cell growth at 0.001 uM after 48 hrs by sulforhodamine B assay; conditions: A549, 48 h, read-out: Activity; outline: as §2
[19] = test system: KM12; experiment: Cytotoxicity against human KM12 cells assessed as cell growth at 1 uM after 48 hrs by sulforhodamine B assay; conditions: KM12, 48 h, read-out: Activity
[20] = test system: SNB-75; experiment: Growth inhibition of human SNB75 cells after 48 hrs by sulforhodamine B assay; conditions: SNB-75, 48 h; for CC50: read-out: LC50 (the source's name)
Outline: (§3)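 NCI 60-cell screen, five-dose mode. Cells grown in RPMI 1640 with 5% FBS and 2 mM L-glutamine and plated at 5000-40,000 cells/well according to doubling time. After 24 h preincubation, a Tz plate was TCA-fixed. Five concentrations (10-fold or 1/2 log dilutions) were applied for 48 h at 37 °C. SRB staining read at 515 nm. IC50 taken from [(Ti-Tz)/(C-Tz)]×100 = 50.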

[21] = test system: SF-539; experiment: Cytotoxicity against human SF539 cells assessed as cell growth at 100 nM after 48 hrs by sulforhodamine B assay; conditions: SF-539, 48 h, read-out: Activity
[22] = test system: UO-31; experiment: Growth inhibition of human UO31 cells after 48 hrs by sulforhodamine B assay; conditions: UO-31, 48 h; for CC50: read-out: LC50 (the source's name); outline: as §3
[23] = test system: SN12C; experiment: Cytotoxicity against human SN12C cells assessed as cell growth at 1 uM after 48 hrs by sulforhodamine B assay; conditions: read-out: Activity
[24] = test system: SK-MEL-2; experiment: Cytotoxicity against human SK-MEL-2 cells assessed as cell growth at 100 nM after 48 hrs by sulforhodamine B assay; conditions: SK-MEL-2, 48 h, read-out: Activity
[25] = test system: PC-3; experiment: Cytotoxicity against human PC3 cells assessed as cell growth at 10 uM; conditions: read-out: Activity; outline: as §1
[26] = test system: UACC-62; experiment: Cytotoxicity against human UACC62 cells assessed as cell growth at 0.01 uM after 48 hrs by sulforhodamine B assay; conditions: UACC-62, 48 h, read-out: Activity
[27] = test system: SF-268; experiment: Cytotoxicity against human SF268 cells assessed as cell growth at 100 nM after 48 hrs by sulforhodamine B assay; conditions: SF-268, 48 h, read-out: Activity
[28] = test system: UO-31; experiment: Cytotoxicity against human UO31 cells assessed as cell growth at 0.01 uM after 48 hrs by sulforhodamine B assay; conditions: UO-31, 48 h, read-out: Activity
[29] = test system: NCI/ADR-RES; experiment: Cytotoxicity against human NCI/ADR-RES cells assessed as cell growth at 100 nM after 48 hrs by sulforhodamine B assay; conditions: read-out: Activity

| Structure (SMILES) | growth at 0.01 µM [1] | growth at 10 µM [2] | growth at 0.1 µM [3] | growth at 0.01 µM [4] | growth at 0.01 µM [5] | growth at 10 µM [6] | growth at 10 µM [7] | growth at 0.1 µM [8] | growth at 10 µM [9] | growth at 1 µM [10] | growth at 10 µM [11] | growth at 10 µM [12] | growth at 1 µM [13] | growth at 0.01 µM [14] | growth at 1 µM [15] | growth at 10 µM [16] | GI50 [17] | LC50 (concentration giving 50% net cell kill) [17] | TGI [17] | growth at 0.001 µM [18] | further results |
| --- | --- | --- | --- | --- | --- | --- | --- | --- | --- | --- | --- | --- | --- | --- | --- | --- | --- | --- | --- | --- | --- |
| COc1cc(C)cc(-c2c(-c3ccnc(-c4ccc(C(C)=O)cc4)c3)cnn2CC#N)c1 | 90% | 62% | 76% | 101% | 91% | -34% | 27% | 61% | 66% | -45% | -17% | 80.8% | -48% | 93% | 34% | 18% | 3.76 µM | > 100 µM | > 100 µM | 95% | growth at 1 µM [19]: 9%; GI50 [20]: 2.08 µM; CC50 [20]: > 100 µM; growth at 0.1 µM [21]: 92%; GI50 [22]: 2.61 µM; TGI [22]: > 100 µM; CC50 [22]: > 100 µM; growth at 1 µM [23]: 28%; growth at 0.1 µM [24]: 103%; growth at 10 µM [25]: 77.3%; growth at 0.01 µM [26]: 88%; growth at 0.1 µM [27]: 85%; growth at 0.01 µM [28]: 87%; growth at 0.1 µM [29]: 83% |
| COc1cc(C)cc(-c2c(-c3ccnc(-c4ccc(N(C)C)cc4)c3)cnn2CC#N)c1 | 66% | 42.1% | -47% | 77% | 80% | 2% | 7% | -3% | 29.4% | 1% | -27% | -57.5% | -57% | 75% | 11% | 17% | 0.068 µM | > 100 µM | > 100 µM | 95% | growth at 1 µM [19]: -43%; GI50 [20]: 0.0694 µM; TGI [20]: > 100 µM; CC50 [20]: > 100 µM; growth at 0.1 µM [21]: -29%; GI50 [22]: 0.508 µM; TGI [22]: > 100 µM; CC50 [22]: > 100 µM; growth at 1 µM [23]: 18%; growth at 0.1 µM [24]: 14%; growth at 10 µM [25]: 27.6%; growth at 0.01 µM [26]: 38%; growth at 0.1 µM [27]: 29%; growth at 0.01 µM [28]: 63%; growth at 0.1 µM [29]: 2% |
| COc1cc(C)cc(-c2nn(CC#N)cc2-c2ccnc(-c3ccc(N(C)C)cc3)c2)c1 | 116% | 32.4% | -39% | 98% | 99% | -38% | -33% | 35% | 24.7% | -35% | -44% | -46.5% | -55% | 90% | 23% | 5% | 0.499 µM | > 100 µM | 12.4 µM | 97% | growth at 1 µM [19]: -37%; GI50 [20]: 0.286 µM; TGI [20]: 0.848 µM; CC50 [20]: > 100 µM; growth at 0.1 µM [21]: -31%; GI50 [22]: 0.619 µM; TGI [22]: 98.7 µM; CC50 [22]: > 100 µM; growth at 1 µM [23]: 8%; growth at 0.1 µM [24]: 50%; growth at 10 µM [25]: 31.6%; growth at 0.01 µM [26]: 86%; growth at 0.1 µM [27]: 31%; growth at 0.01 µM [28]: 92%; growth at 0.1 µM [29]: -22% |
